Activity calls are given as the source filed them. No cut-off for these calls is given here.

Data set [1] relates to Mast/stem cell growth factor receptor Kit (Homo sapiens), P10721 [UNDEFINED MUTATION]. Nature of the data set: Inhibition of c-KIT 560 to 578 deletion/T670I double mutant in human GIST5R cells assessed as reduction in ERK phosphorylation at T202/Y204 residue at 0.1 uM to 3 uM after 1 hr by Western blot analysis. The format is cell-based. Summed up: (§1)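 Serial compound dilutions applied for 1 h to GIST-T1, GIST-T1-T670I (CRISPR/Cas9 T670I knock-in, clone confirmed by Sanger sequencing) or GIST-5R cells in DMEM with 10% FBS. Cells then lysed and phospho-proteins detected by standard Western blotting.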
Sequence of Mast/stem cell growth factor receptor Kit (Homo sapiens), P10721 [UNDEFINED MUTATION] (P10721 whole entry, looked up, stated change not applied): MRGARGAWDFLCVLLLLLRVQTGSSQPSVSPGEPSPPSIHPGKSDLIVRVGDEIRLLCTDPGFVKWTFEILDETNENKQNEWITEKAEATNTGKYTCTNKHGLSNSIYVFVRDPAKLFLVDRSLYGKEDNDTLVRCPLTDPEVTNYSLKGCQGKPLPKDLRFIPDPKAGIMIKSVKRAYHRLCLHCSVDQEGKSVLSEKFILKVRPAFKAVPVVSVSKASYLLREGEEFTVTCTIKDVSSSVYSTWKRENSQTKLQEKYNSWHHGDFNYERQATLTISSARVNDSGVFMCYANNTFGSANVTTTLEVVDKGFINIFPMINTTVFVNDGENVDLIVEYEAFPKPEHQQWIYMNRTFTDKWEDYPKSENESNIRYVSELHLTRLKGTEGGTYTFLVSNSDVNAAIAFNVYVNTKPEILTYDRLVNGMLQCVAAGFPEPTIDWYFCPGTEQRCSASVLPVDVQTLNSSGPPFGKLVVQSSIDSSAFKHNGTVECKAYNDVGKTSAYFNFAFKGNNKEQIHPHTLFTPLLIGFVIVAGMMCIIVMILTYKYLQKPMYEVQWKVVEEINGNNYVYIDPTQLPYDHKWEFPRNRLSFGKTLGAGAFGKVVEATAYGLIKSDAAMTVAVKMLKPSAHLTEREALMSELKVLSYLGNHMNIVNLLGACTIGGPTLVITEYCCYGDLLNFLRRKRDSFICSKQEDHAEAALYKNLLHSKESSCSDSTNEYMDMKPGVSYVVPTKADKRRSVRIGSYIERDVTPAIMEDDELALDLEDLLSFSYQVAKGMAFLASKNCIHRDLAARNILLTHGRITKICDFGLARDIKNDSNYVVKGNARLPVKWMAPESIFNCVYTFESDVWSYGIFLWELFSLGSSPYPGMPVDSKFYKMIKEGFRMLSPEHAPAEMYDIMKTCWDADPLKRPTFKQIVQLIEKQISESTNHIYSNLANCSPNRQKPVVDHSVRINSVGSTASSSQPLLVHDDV
On the technique in general: A western blot detects proteins with antibodies after separation by electrophoresis.

Data set [2] is described as follows: Drug level in plasma of nude mouse xenograted with human GIST5R cells at 100 mg/kg, po administered as single dose and measured at 4 hrs. To be noted: in vivo. In kind it is ADME, organism-based. The procedure, abridged:
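GIST-5R xenograft nu/nu mice given a single 100 mg/kg oral dose; plasma drug concentration followed over a time course alongside tumor p-c-KIT, p-ERK and p-AKT.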

Data set [3] has as its target Mast/stem cell growth factor receptor Kit (Homo sapiens, UniProt P10721, T670I). Nature of the data set: Inhibition of TEL fused wild type c-KIT T670I mutant (unknown origin) transfected in mouse BaF3 cells assessed as reduction in phosphorylation at Y823 residue after 2 hrs by Western blot analysis. In kind it is cell-based.
Data set [4] is described as follows: Apparent clearance in Sprague-Dawley rat at 10 mg/kg, po measured after 5 to 720 mins by LC-tandem mass spectrometry analysis. The format is ADME, organism-based. To be noted: in vivo, read-out: CL(app) (converted). Summed up:
(§2)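 Male Sprague-Dawley rats (190-210 g), fasted 12 h, randomized into two groups: 1 mg/kg i.v. or 10 mg/kg p.o., both formulated in 10% DMSO/90% of 5% glucose water. Blood sampled at 2-720 min (i.v.) or 5-720 min (p.o.). Plasma protein-precipitated with methanol, caffeine internal standard, LC-MS/MS. Noncompartmental analysis; triplicate, ±SD.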

Data set [5] concerns the target Platelet-derived growth factor receptor alpha (Homo sapiens, UniProt P16234). The experiment in a line: Inhibition of wild-type human partial length PDGFRA (V575 to D1002 residues) expressed in mammalian expression system after 1 hr by Z-LYTE assay.
In data set [6] the target is Mast/stem cell growth factor receptor Kit (Homo sapiens, UniProt P10721). The experiment in a line: Inhibition of wild type c-KIT phosphorylation at Y719 residue in human COLO320DM cells after 2 hrs by Western blot analysis. In kind it is cell-based.
The nature of data set [7]: Cmax in Sprague-Dawley rat at 10 mg/kg, po measured after 5 to 720 mins by LC-tandem mass spectrometry analysis. In kind it is ADME, organism-based. More on the design: dose 10 mg/kg, route oral. To be noted: in vivo. The procedure, abridged: as §2
The nature of data set [8]: Apparent clearance in Sprague-Dawley rat at 1 mg/kg, iv measured after 2 to 720 mins by LC-tandem mass spectrometry analysis. The format is ADME, organism-based. To be noted: in vivo, read-out: CL(app) (converted). Summed up: as §2
Data set [9] deals with Mast/stem cell growth factor receptor Kit (Homo sapiens), P10721 [V654A]. The experiment in a line: Inhibition of TEL fused c-KIT V654A mutant (unknown origin) transfected in mouse BAF3 cells assessed as growth inhibition after 72 hrs by CCK8 assay. The format is cell-based. The procedure, abridged:
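Tel-c-KIT-transformed BaF3 lines (IL-3 independent) kept in RPMI 1640 with 10% FBS, 2% L-glutamine and pen/strep. Cells at 1.5 to 5 × 10^4 cells/mL mixed with graded compound and incubated 72 h at 37 °C, 5% CO2. Viability by CCK-8 absorbance at 450 nm, normalized to DMSO. GI50 from dose–response fit.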

Data set [10] concerns GISTT1. The experiment in a line: Antiproliferative activity against human GISTT1 cells harboring c-KIT 560 to 578 deletion/T670I double mutant incubated for 72 hrs by CCK8 assay. In kind it is functional. To be noted: GISTT1, 72 h. The procedure, abridged:
(§3)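 Adherent GIST cells seeded at 1.5-5 × 10^4 cells/mL and left overnight at 37 °C, 5% CO2. Medium then replaced with medium holding serial compound dilutions; 72 h incubation. Viability by CCK-8, absorbance at 450 nm, normalized to DMSO control; GI50 from dose-response fit.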
(Tetrazolium dyes change colour on reduction, which living cells bring about.)

In a further data set the test system is GIST882. The experiment in a line: Antiproliferative activity against human GIST882 cells harboring c-KIT K642E mutant incubated for 72 hrs by CCK8 assay. To be noted: GIST882, 72 h. In kind it is functional. Summed up: as §3
The subject of data set [11] is Mast/stem cell growth factor receptor Kit (Homo sapiens), P10721 [UNDEFINED MUTATION]. Nature of the data set: Inhibition of c-KIT 560 to 578 deletion/T670I double mutant in human GIST5R cells assessed as reduction in c-KIT autophosphorylation at Y719 residue at 0.1 uM to 3 uM after 1 hr by Western blot analysis. In kind it is cell-based. Summed up:
as §1

Data set [12] shares this test system. Nature of the data set: Inhibition of c-KIT 560 to 578 deletion mutant in human GISTT1 cells assessed as reduction in c-KIT autophosphorylation at Y703 residue at 0.1 uM to 3 uM after 1 hr by Western blot analysis. The format is cell-based. The procedure, abridged:
as §1

The subject of data set [13] is GISTT1. Nature of the data set: Induction of apoptosis in human GISTT1 cells harboring c-KIT 560 to 578 deletion mutant assessed as increase in cleaved PARP level after 24 hrs by Western blot analysis. In kind it is functional, cell-based. The procedure, abridged: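 GIST cells grown in DMEM with 10% FBS, treated 24 h with serially diluted compound; apoptosis read by Western blot for PARP, with GAPDH as loading control.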

In a further data set the test system is Mus musculus. Nature of the data set: Inhibition of AKT phosphorylation at […] residue in tumor of human GIST5R cells xenografted in nude mouse at 100 mg/kg, po administered as single dose and measured at 2 hrs. In kind it is functional, organism-based. Summed up: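 Female nu/nu mice bearing subcutaneous GIST-5R tumors (cells in Matrigel, right flank) given one oral dose of 100 mg/kg in 0.5% methylcellulose/0.4% Tween80. Tumors collected over a 2 h time course. p-c-KIT, p-ERK and p-AKT measured alongside plasma drug levels.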
On the technique in general: Xenograft models place foreign cells or tissue in a host animal.

Data set [14] deals with Mast/stem cell growth factor receptor Kit (Homo sapiens), P10721 [L576P]. Nature of the data set: Binding affinity to human partial length c-KIT L576P mutant (Y545 to D952 residues) expressed in bacterial expression system assessed as enzyme remaining activity at 1 uM by Kinomescan method relative to control. The procedure, abridged: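 KINOMEscan binding profile (DiscoverX) run at 1 μM against a panel of 468 kinases and mutants. Read-out is percent of control (%Ctrl) remaining bound.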
Sequence of Mast/stem cell growth factor receptor Kit (Homo sapiens), P10721 [L576P] (P10721 whole entry L576P, the tested form may be a part): as the sequence (P10721 whole entry, looked up, stated change not applied) above, with L576P counted along it

For data set [15], the target named is Serine/threonine-protein kinase Nek1 (Homo sapiens, UniProt Q96PY6). The experiment in a line: Inhibition of wild-type human partial length NEK1 (M1 to K278 residues) expressed in bacterial expression system after 1 hr by Z-LYTE assay.
Sequence of Serine/threonine-protein kinase Nek1 (Q96PY6 whole entry, the tested form may be a part): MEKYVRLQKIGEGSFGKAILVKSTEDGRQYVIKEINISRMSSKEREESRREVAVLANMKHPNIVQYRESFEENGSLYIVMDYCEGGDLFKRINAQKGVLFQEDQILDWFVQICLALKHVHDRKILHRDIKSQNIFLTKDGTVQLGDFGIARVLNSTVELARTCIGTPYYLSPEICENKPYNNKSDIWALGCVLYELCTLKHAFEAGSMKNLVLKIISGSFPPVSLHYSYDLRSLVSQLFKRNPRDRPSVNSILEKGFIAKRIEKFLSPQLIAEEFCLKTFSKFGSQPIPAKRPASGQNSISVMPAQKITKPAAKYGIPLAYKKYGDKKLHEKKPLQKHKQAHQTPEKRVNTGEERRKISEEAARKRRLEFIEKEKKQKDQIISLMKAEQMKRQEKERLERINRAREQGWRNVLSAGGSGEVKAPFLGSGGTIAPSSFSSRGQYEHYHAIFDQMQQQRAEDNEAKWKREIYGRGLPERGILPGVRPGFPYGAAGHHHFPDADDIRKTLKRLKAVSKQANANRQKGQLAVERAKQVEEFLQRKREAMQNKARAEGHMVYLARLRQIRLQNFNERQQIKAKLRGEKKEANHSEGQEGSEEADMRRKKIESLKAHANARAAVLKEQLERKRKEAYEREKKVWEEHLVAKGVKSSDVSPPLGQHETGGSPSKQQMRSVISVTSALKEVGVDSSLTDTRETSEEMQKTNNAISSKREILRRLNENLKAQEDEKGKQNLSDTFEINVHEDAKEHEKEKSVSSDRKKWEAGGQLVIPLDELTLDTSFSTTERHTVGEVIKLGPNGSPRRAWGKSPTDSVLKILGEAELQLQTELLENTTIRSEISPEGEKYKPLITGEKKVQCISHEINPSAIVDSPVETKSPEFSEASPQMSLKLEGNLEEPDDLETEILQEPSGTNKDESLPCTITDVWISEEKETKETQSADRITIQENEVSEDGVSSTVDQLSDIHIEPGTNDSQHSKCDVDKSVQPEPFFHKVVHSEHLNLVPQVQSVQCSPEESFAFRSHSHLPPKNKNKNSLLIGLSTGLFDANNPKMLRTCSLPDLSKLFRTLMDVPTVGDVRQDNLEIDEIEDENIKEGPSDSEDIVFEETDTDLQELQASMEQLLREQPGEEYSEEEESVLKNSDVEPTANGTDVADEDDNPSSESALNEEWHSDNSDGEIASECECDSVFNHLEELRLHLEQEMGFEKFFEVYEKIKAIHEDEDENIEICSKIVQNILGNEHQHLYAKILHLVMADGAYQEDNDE
Data set [16] has as its system Mast/stem cell growth factor receptor Kit (Homo sapiens), P10721 [UNDEFINED MUTATION]. Nature of the data set: Inhibition of c-KIT 560 to 578 deletion/T670I double mutant in human GISTT1 cells assessed as reduction in c-KIT autophosphorylation at Y703 residue at 0.1 uM to 3 uM after 1 hr by Western blot analysis. The format is cell-based. The procedure, abridged: as §1

Data set [17] deals with Serine/threonine-protein kinase PAK 2 (Homo sapiens, UniProt Q13177). Nature of the data set: Binding affinity to wild-type human partial length PAK2 (P151 to R525 residues) expressed in bacterial expression system assessed as enzyme remaining activity at 1 uM by Kinomescan assay relative to control. The procedure, abridged:
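KINOMEscan competition binding panel of 468 kinases and mutants, compound at 1 μM; binding reported as percent of control.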

Sequence of Platelet-derived growth factor receptor alpha (P16234 whole entry, the tested form may be a part): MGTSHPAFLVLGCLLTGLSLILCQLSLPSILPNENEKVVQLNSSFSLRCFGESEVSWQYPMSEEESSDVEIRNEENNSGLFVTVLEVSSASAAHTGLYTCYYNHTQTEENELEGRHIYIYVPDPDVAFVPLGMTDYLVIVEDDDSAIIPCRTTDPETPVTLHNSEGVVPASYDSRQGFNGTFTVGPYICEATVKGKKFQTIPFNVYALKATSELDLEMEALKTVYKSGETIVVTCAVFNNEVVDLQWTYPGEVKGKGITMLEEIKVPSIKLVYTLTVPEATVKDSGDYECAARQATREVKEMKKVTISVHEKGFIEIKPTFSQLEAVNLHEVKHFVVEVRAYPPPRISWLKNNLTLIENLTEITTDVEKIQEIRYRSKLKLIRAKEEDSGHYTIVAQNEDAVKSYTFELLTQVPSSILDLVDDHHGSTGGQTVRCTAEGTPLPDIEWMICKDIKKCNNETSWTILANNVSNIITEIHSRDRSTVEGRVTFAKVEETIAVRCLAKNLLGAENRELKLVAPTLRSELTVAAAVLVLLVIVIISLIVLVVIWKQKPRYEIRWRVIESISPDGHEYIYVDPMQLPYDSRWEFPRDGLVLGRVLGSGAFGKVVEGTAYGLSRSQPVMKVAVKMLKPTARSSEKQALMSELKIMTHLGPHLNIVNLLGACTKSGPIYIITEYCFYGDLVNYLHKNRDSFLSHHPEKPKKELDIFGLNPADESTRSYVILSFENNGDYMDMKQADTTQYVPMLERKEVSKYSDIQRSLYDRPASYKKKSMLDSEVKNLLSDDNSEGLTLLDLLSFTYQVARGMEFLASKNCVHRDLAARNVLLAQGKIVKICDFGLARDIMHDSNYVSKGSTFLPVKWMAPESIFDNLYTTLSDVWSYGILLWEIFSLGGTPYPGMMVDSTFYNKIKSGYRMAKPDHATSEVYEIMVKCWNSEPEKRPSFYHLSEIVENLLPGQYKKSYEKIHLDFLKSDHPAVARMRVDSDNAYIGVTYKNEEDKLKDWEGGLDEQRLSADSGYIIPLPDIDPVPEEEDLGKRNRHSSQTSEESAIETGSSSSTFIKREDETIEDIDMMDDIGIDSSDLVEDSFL
Sequence of Serine/threonine-protein kinase PAK 2 (Q13177 whole entry, the tested form may be a part): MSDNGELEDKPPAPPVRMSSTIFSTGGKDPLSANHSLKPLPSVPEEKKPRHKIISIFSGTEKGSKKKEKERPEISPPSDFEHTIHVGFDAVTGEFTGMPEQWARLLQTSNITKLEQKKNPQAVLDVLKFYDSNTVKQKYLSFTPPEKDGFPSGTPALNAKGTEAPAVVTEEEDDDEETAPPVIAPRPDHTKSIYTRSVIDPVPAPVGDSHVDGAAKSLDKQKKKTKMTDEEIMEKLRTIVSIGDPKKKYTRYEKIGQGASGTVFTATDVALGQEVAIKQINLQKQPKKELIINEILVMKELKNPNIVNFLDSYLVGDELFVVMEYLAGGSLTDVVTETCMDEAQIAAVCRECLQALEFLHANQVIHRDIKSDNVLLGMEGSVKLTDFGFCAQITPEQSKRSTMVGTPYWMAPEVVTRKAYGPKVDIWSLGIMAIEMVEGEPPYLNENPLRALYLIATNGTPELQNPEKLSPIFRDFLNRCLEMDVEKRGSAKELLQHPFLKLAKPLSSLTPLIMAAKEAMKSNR

A word on the EC50: it is the concentration that produces a half-maximal response. A word on the IC50: it is the concentration that inhibits the measured activity by half. Lower therefore signals higher potency. By Cmax is commonly meant the maximum level reached in the sampled fluid or tissue. The term GI50 denotes the concentration at which growth is held to half of that of the control. `O=C(CC(=O)Nc1ccc2c(/C=C/c3ccccn3)n[nH]c2c1)Nc1cccc(F)c1`: the inhibition entry (in data set [1]; in [11]; in data set [12]; in the data set on Mus musculus; in [16]) was “Active” in each case. The Drug uptake entry in [2] was “Not Active”. The concentration giving a half-maximal response (EC50) was determined as 34 nM in [3] and 1430 nM in data set [6]. In data set [4], the CL/F is 207 mL/min/kg. Moreover, the IC50 was 7780 nM in data set [5] and over 10000 nM in [15]. The concentration in data set [7] peaked (Cmax) at 97.1 ng/mL. Also, the clearance in data set [8] was 55 mL/min/kg. Further, the GI50 came to 525 nM in data set [9], 288 nM with GISTT1 [10] and 296 nM in the data set on GIST882. The Activity result in the data set with GISTT1 [13] was “Dose-dependent effect”; in data set [14], under 1%; in [17], 0.1%.

(Values after ChEMBL document CHEMBL4304743, “Discovery of ( E)- N1-(3-Fluorophenyl)- N3-(3-(2-(pyridin-2-yl)vinyl)-1 H-indazol-6-yl)malonamide (CHMFL-KIT-033) as a Novel c-KIT T670I Mutant Selective Kinase Inhibitor for Gastrointestinal Stromal Tumors (GISTs)” (J Med Chem, 2019).)
